PubChem BioAssay AID624466 (The Scripps Research Institute Molecular Screening Center, 2012)
Among all 360,000 compounds or so, about 5,400 (1.5%) were called active.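 The calls were made as follows: active = inhibition above a per-plate cutoff, the mean inhibition of test compounds on that plate plus 3 SD (cut at about 49% in these data); inactive = the rest.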 This excerpt belongs to a sample that is enriched for actives.

These compounds were tested against Trace amine-associated receptor 1 (Homo sapiens) (UniProt Q96RJ0) (assay: human TAAR1 antagonists, primary screen, Fluo-8 calcium fluorescence, CHO RD-HGA16 cells (AID 624466;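 also: 0% = DMSO plus EC80 beta-PEA response and 100% = DMSO alone without agonist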)). Settings: CHO RD-HGA16 TAAR1, Fluo-8 calcium fluorescence, antagonist; at 3 µM; stronger effect = higher value.
Trace amine-associated receptor 1 (Homo sapiens), sequence (Q96RJ0 whole entry, looked up): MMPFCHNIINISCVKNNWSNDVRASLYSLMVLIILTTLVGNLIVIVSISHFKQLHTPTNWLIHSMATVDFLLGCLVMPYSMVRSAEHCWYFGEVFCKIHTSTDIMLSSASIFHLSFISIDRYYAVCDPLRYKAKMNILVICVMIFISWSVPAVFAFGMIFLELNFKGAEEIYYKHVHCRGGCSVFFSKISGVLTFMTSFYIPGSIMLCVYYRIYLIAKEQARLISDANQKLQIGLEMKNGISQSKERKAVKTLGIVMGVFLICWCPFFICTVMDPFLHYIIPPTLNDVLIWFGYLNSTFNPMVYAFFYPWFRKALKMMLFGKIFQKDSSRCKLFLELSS
Method in brief: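 Assay system: RD-HGA16 CHO cells with stable hTAAR1 and Gα16 / Reagent: EC80 β-phenethylamine stimulus / Doses: 3 µM, single point / Timing: dye loading 75 min at 37 °C, then 30 min room temperature / Measured by: Fluo-8 intracellular calcium dye fluorescence, real-time kinetic reads / Controls: vehicle wells and EC80 agonist wells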

Row | SMILES | inhibition
1 | COc1ccc(Nc2ncc(C(=O)N3CCN(c4ccccc4OC)CC3)c3ccccc23)cc1 | 49.5% (active)
2 | O=C1NC[C@H](CCCCN2C[C@H](Cc3ccc(O)cc3)N(CC3CCCCC3)C(=O)C2=O)N(CCc2ccccc2)C1=O | 7.35% (inactive)
3 | Cc1ccc(NC(=O)N2c3ccccc3SC2c2ccco2)c(C)c1 (stereo unspecified) | -10.8% (inactive)
4 | CCOC(=O)N1C(=O)C[C@](Sc2ccc(C)cc2)(C(=O)OC)[C@H]1c1ccccc1 | 6.96% (inactive)
5 | COc1ccccc1N1CCN(C(=O)c2ccc(NC3=NC4CS(=O)(=O)CC4S3)cc2)CC1 (stereo unspecified) | -7.44% (inactive)
6 | COc1cc(OC)c(C(=O)NNC(=O)c2ccc(NS(=O)(=O)c3cccs3)cc2)cc1OC | -17.5% (inactive)
7 | Cc1ccc2nc(-c3ccc(CN4CCC(n5cc(-c6ccccc6)[nH]c5=O)CC4)cc3)c(-c3ccccc3)nc2c1 | 14.1% (inactive)
8 | CCOc1cccc(OCCCOc2cccc3cccnc23)c1 | -11% (inactive)
9 | CC(=O)Nc1cccc(OCC(=O)/C=C2\N(C)c3ccccc3C2(C)C)c1 | 32.4% (inactive)
10 | CCN(CC)c1ccc2oc(=O)c(C)nc2c1 | 49.8% (active)
11 | Cc1[nH]nc2c1C(c1ccc(Br)cc1)NC2=O (stereo unspecified) | -19.4% (inactive)
12 | CCOC(=O)N1CCN(C(=O)C[C@@H]2C[C@@]3(C(=O)OC)CC(C)(C)CC=C3N(Cc3ccco3)C2=O)CC1 | -19% (inactive)
13 | CCc1cccc(CC)c1N1C(=O)CC(Sc2ccccc2N)C1=O (stereo unspecified) | -2.71% (inactive)
14 | Cn1c(=O)c2c(ncn2CC(=O)N/N=C/c2cn[nH]c2-c2ccc(F)cc2)n(C)c1=O | 2.24% (inactive)
15 | Cc1ccc2c(c1)N(CC(=O)NCCCN1CCCCC1)C(=O)c1cccnc1O2 | -18.1% (inactive)
16 | S=C(NCCc1ccccc1)N1CCn2cccc2C1c1ccncc1 (stereo unspecified) | 76.5% (active)
17 | CCOC(=O)CCCNC(=O)COC(=O)c1cc(Br)c(Br)s1 | -4.99% (inactive)
18 | COCc1cc(=O)[nH]c(SC)n1 | -6.85% (inactive)
19 | O=C1NC[C@H](Cc2ccc(O)cc2)N(C[C@H]2CCCN2C[C@H](Cc2ccccc2)N2C[C@H](Cc3ccccc3)N(CCc3ccccc3)C(=O)C2=O)C1=O | -19.2% (inactive)
20 | CC(=O)Nc1ccc(NC(=O)C(C)OC(=O)c2ccccc2C(=O)c2ccc(Cl)c([N+](=O)[O-])c2)cc1 (stereo unspecified) | 13.5% (inactive)
21 | CC(C)(C)n1ncc2c(=O)n(Cc3c(Cl)cccc3Br)cnc21 | 58.1% (active)
22 | Cc1nnsc1S(=O)(=O)Cc1ccccc1Cl | -3.1% (inactive)

Row | SMILES | inhibition
23 | CSc1ccc(/C=N/NC(=O)c2cccc(Cl)c2)cc1 | 8.63% (inactive)
24 | Cc1ccc(N2CC(C(=O)N3CCC4(CC3)CC(=O)c3ccccc3O4)CC2=O)cc1C (stereo unspecified) | -12.3% (inactive)
25 | Cc1cccc(C(=O)NCC(=O)OCC(=O)N(C)CC(=O)Nc2ccccc2Cl)c1 | -23.2% (inactive)
26 | Cc1noc(C)c1S(=O)(=O)N(CC(=O)Nc1ccc2c(c1)OCCO2)c1ccc(C(C)C)cc1 | 52.7% (active)
27 | Cc1ccn2c(=O)c(C(=O)NCCC3=CCCCC3)c(O)nc2c1 | 64.5% (active)
28 | COC(=O)c1cc(NC(=O)c2cc(C(C)(C)C)nn2Cc2cccc(C)c2)ccc1N1CCOCC1 | 50.4% (active)
29 | O=C(NCc1cccnc1)c1ccc2nc([C@@H]3O[C@H](CO)[C@H](O)[C@H](O)[C@H]3O)[nH]c2c1 | 1.36% (inactive)
30 | COc1ccccc1C(=O)Nc1ccc(C)c(S(=O)(=O)N2CCCCC2)c1 | 35.1% (inactive)
31 | COc1cccc(CCNC(=O)COc2cccc3c2OC(C)(C)C3)c1 | 3.3% (inactive)
32 | CCOc1ccc(Nc2nc(Cl)nc(N3CCN(c4ccc(OC)cc4)CC3)n2)cc1 | 56.5% (active)
33 | O=C(/C=C(O)/C=C/c1ccc(O)cc1)/C=C/c1ccc(O)cc1 | 68.2% (active)
34 | CC(NC(=O)c1ccccc1SCC(=O)N1CCCC1)c1ccccc1 (stereo unspecified) | -4.95% (inactive)
35 | COc1ccc(C(=O)OC(C)C(=O)NC2CCCC2)cc1S(=O)(=O)N1CCOCC1 (stereo unspecified) | -9.55% (inactive)
36 | Cc1ccc2cc(C)c(N3CCC(C)CC3)nc2c1 | -22.1% (inactive)
37 | Cc1ccc(CNC(=O)c2cccnc2Cl)cc1 | 0.77% (inactive)
38 | O=C(Nc1cccc(NC(=O)N2CCN(c3ccccc3)CC2)c1)N1CCN(c2ccccc2)CC1 | 53.4% (active)
39 | CCc1ccc2oc(-c3ccc(N)cc3)nc2c1 | 8.65% (inactive)
40 | Oc1ccccc1N1CCN(C(=S)NCc2ccccc2)CC1 | 3.27% (inactive)
41 | CCCCn1nnnc1C1(C)CCC(=O)N1Cc1ccc(OC)c(OC)c1 (stereo unspecified) | -1.16% (inactive)
42 | CSCCC(NC(=O)COc1ccccc1)C(=O)OCC(=O)c1cc2ccccc2o1 (stereo unspecified) | 50% (active)
43 | CC1(C(=O)Nc2cccnc2)Cc2c(-c3ccccc3)ccnc2O1 (stereo unspecified) | -9.98% (inactive)
44 | O=C1Nc2ccccc2-n2nnnc2C1N1CCN(c2cccc(C(F)(F)F)n2)CC1 (stereo unspecified) | 7.81% (inactive)

Row | SMILES | inhibition
45 | CCOC(=O)C1=C(c2ccccc2)O/C(=C(/C(=O)OC)C(F)(F)F)S1 | -4.35% (inactive)
46 | COc1ccc(C2CC(=O)Oc3ccc(C(C)(C)C)cc32)cc1 (stereo unspecified) | 52.5% (active)
47 | CN[C@H]1C[C@H]2c3[nH]c4c(-c5ccccc5)cccc4c3CCN2C(=O)[C@H]1[C@H](C)O | 15.3% (inactive)
48 | CCS(=O)(=O)Nc1ccc(C2=NN(C(C)=O)C(c3cccs3)C2)cc1 (stereo unspecified) | 6.89% (inactive)
49 | Cc1ccc(NC(=O)C(=O)NCc2ccc(/C=N/NC(=O)c3c(C)nc4cc(C)ccn34)o2)cc1 | -9.86% (inactive)
50 | CCCOc1ccc(F)cc1-c1cc(C(=O)NCc2ccc(F)cc2)[nH]n1 | 53.6% (active)
51 | COC(=O)[C@@]1(Cc2ccc(F)cc2)[C@H]2c3cc(C(=O)N4CCCC4)n(Cc4ccc(OC(F)(F)F)cc4)c3C[C@H]2CN1C(=O)c1ccccc1 | -23% (inactive)
52 | O=C(NCCN1CCOCC1)[C@H](Cc1ccccc1)N1C(=O)c2ccccc2C1=O | -8.4% (inactive)
53 | CCCc1ccc(OCC(=O)NNC(=S)NC(=O)c2ccco2)cc1 | 74.2% (active)
54 | C=CCN=C1NC(c2ccccc2)C(C(=O)OC)=C(C)N1Cc1ccc(C(F)(F)F)cc1 (stereo unspecified) | 31.4% (inactive)
55 | Cc1cccc(NC(=S)NCCc2ccc(Cl)cc2)c1C | -16.5% (inactive)
56 | CC(=O)OC[C@@H]1CN(Cc2ccccc2)C[C@H](n2cnc3c(NCc4ccco4)ncnc32)O1 | -4.46% (inactive)
57 | COc1ccc(C(=O)Oc2ccc(-c3nnco3)cc2)cc1S(=O)(=O)N1CCOCC1 | 60.2% (active)
58 | COC(=O)C[C@@H]1C=C[C@@H](NC(=O)c2cccnc2)[C@@H](CO)O1 | -15.9% (inactive)
59 | O=[N+]([O-])c1ccc(N/N=C/c2ccccc2)cc1 | 61.6% (active)
60 | CN(C)S(=O)(=O)c1cccc(NC(=O)COc2ccc3ccccc3c2)c1 | 30.8% (inactive)
61 | COC(=O)c1ccccc1SC1CC(=O)N(c2cccc(C)c2)C1=O (stereo unspecified) | -3.32% (inactive)
62 | CCOC(=O)C(C)N(c1ccccc1Cl)S(C)(=O)=O (stereo unspecified) | -3.03% (inactive)
63 | COc1cccc(CNc2nc(NCc3cccs3)nc3ccsc23)c1 | 76.6% (active)
64 | O=C(O)Cn1cnc2c(NCc3ccccc3)ncnc21 | -23.5% (inactive)
65 | Cc1noc(C)c1NC(=O)Nc1ccc2c(c1)C(=O)N([C@H](C)CO)C[C@H](C)[C@H](CN(C)Cc1ccncc1)OCCCC[C@@H](C)O2 | 8.35% (inactive)
66 | COC(=O)[C@]12C[C@H](CC(=O)NCCCCc3ccccc3)C(=O)N(Cc3ccc4c(c3)OCO4)C1=C[C@H](C(C)(C)C)O[C@@H]2C | -5.78% (inactive)

Row | SMILES | inhibition
67 | CCCNS(=O)(=O)c1ccc(CCC(=O)N2CCCC2)cc1 | -0.2% (inactive)
68 | Fc1ccccc1/C=N/Nc1cc(N2CCCCC2)ncn1 | -0.85% (inactive)
69 | CCC(c1nc2ccccc2[nH]1)n1c(=O)c(-c2cccs2)nc2ccccc21 (stereo unspecified) | -2.04% (inactive)
70 | COc1ccccc1N1CCN(C(=O)Cn2nnc(-c3cccs3)n2)CC1 | 2.09% (inactive)
71 | O=C(C(=O)N1CCC(CNS(=O)(=O)Cc2ccccc2)CC1)c1cc2ccccc2o1 | -11.1% (inactive)
72 | CCCCn1nnnc1C(c1ccccc1)N1CCN(c2ccccc2OC)CC1 (stereo unspecified) | 12.1% (inactive)
73 | COc1cc(/C=C/C(=O)Nc2ccc(OC)c(S(=O)(=O)N3CCOCC3)c2)ccc1OCC#N | 14.8% (inactive)
74 | CCN1CCc2c(C#N)c(NCc3ccccc3)nc(NCCO)c2C1 | 106% (active)
75 | CN(c1ccccc1)S(=O)(=O)c1ccc(NC(=O)COc2ccccc2)cc1 | 40.2% (inactive)
76 | CCN(CC)c1ccc(NC(=O)c2ccc(Cl)nc2)cc1 | 6.5% (inactive)
77 | COc1cc(NC(=O)c2cc(-c3ccc(F)cc3OC(C)C)n[nH]2)cc(OC)c1OC | 47.6% (inactive)
78 | Cc1cc(C)nc(SC2CCCCC2NS(=O)(=O)c2ccc(Cl)cc2)n1 (stereo unspecified) | -8.5% (inactive)
79 | COc1ccccc1C(=O)Nc1ccc(Nc2ccccc2)cc1 | 1.01% (inactive)
80 | O=C(OCC(=O)N1CCOCC1)c1ccc2ccccc2c1 | -11.6% (inactive)
81 | CN1CCN(c2ccc3c(c2)OC[C@H](Cc2ccccc2)NS3(=O)=O)CC1 | -0.38% (inactive)
82 | COC(=O)[C@@]12C[C@@H](CC(=O)N3CCC(c4ccccc4)CC3)C(=O)N(Cc3ccccc3)C1=CCC(C)(C)C2 | -13.1% (inactive)
83 | Cc1ccc(-c2nc3c(C)cc(Br)cn3c2Cc2ccccc2)cc1 | -21.5% (inactive)
84 | Cn1c(C(=O)NCCc2ccsc2)cc2c(=O)n(C)c3ccccc3c21 | 57.4% (active)
85 | O=C(Nc1ccccc1-c1nnn(CC(=O)N2CCN(c3ccccc3)CC2)n1)c1cccs1 | 62% (active)
86 | COC(=O)C1=C(C)N(Cc2ccccc2C(F)(F)F)C(=NCc2ccc(C(F)(F)F)cc2)NC1c1ccc(F)cc1 (stereo unspecified) | -31.9% (inactive)
